Results published in ChEMBL document CHEMBL4680287, “Ibrexafungerp: An orally active β-1,3-glucan synthesis inhibitor” (Bioorg Med Chem Lett, 2021).
Converted amounts (≈) assume the structure as drawn.

Legend:
Candida albicans [1] = test: Antifungal activity against Candida albicans MY1055 infected in DBA/2 mouse model of disseminated candidiasis assessed as reduction in fungal burden in kidney by measuring log change in colony forming units at 12.5 mg/kg, po bid for 7 days by TOKA; format: functional; settings: time 7 day
In short: (§1)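 Murine disseminated candidiasis model (TOKA) in mice challenged with C. albicans MY1055 at 2.44 x 10^4 CFU/mouse. Dosed PO, or IP where stated. Kidneys collected aseptically 7 days after challenge and CFUs/g counted. Change in log CFU/g is relative to sham-treated controls; significance by two-tailed t test. Clearance is the percentage of kidneys below the detection limit.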

Candida albicans [2] = test: Antifungal activity against Candida albicans MY1055 infected in DBA/2 mouse model of disseminated candidiasis assessed as reduction in fungal burden in kidney by measuring log change in colony forming units at 12.5 mg/kg, ip bid for 7 days by TOKA; format: functional; settings: time 7 day; in short: as §1
[3] = Inhibition of beta-1,3-glucan synthase in Candida albicans MY1055 microsomal membrane assessed as inhibition of TCA-insoluble material formation using UDP-[3H]-glucose as substrate incubated for 2 hrs in presence of GTP by radioactivity-based assay; format: microsomes, Microsome
In short: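 GS IC50 measured using Candida albicans MY1055 microsomal membrane fragments as the enzyme source.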

Aspergillus fumigatus = test: Antifungal activity against Aspergillus fumigatus MF5668 assessed inhibition of fungal growth by measuring morphological changes measured after 24 hrs by microscopy; format: functional; settings: read-out: MEC
In short: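 Microdilution per CLSI protocols in RPMI medium. Read-out is the minimum effective concentration (MEC). Run without serum and with 50% human serum.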

Candida albicans [4] = test: Antifungal activity against Candida albicans MY1055 assessed as fungal growth inhibition measured after 24 hrs in presence of 50% mouse serum by liquid microdilution method; format: functional
In short: (§2)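 Broth microdilution per CLSI protocols in RPMI medium. Read-out is the MIC, the lowest concentration completely inhibiting fungal growth. Run without serum and with added serum.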

Candida albicans [5] = test: Antifungal activity against Candida albicans MY1055 assessed as fungal growth inhibition measured after 24 hrs by liquid microdilution method; format: functional; in short: as §2
Candida albicans [6] = test: Antifungal activity against Candida albicans MY1055 infected in DBA/2 mouse model of disseminated candidiasis assessed as reduction in fungal burden in kidney by measuring log change in colony forming units at 6.25 mg/kg, po bid for 7 days by TOKA; format: functional; settings: time 7 day; in short: as §1
[7] = Oral bioavailability in mouse; format: ADME, organism-based; settings: in vivo
In short: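 Oral bioavailability calculated as oral AUC normalized to the IV dose, divided by the IV AUC.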

Candida albicans [8] = test: Antifungal activity against Candida albicans MY1055 infected in DBA/2 mouse model of disseminated candidiasis assessed as reduction in fungal burden in kidney by measuring log change in colony forming units at 25 mg/kg, po bid for 7 days by TOKA; format: functional; settings: time 7 day; in short: as §1
[9] = Dose normalized AUC in po dosed mouse; format: ADME, organism-based; settings: in vivo

| IC50 [3] [µg/mL] | MIC (Candida albicans [4]) [µg/mL] | MIC (Candida albicans [5]) [µg/mL] | bioavailability [7] [%] | AUC/dose [9] [µM·kg·h/mg] | SMILES | Activity (Candida albicans [1]) [deltalog10CFU] | Activity (Candida albicans [2]) [deltalog10CFU] | minimal effective concentration (Aspergillus fumigatus) [µg/mL] | Activity (Candida albicans [6]) [deltalog10CFU] | Activity (Candida albicans [8]) [deltalog10CFU] |
| --- | --- | --- | --- | --- | --- | --- | --- | --- | --- | --- |
| 0.001 | 0.5 | 0.015 (≈ 0.0218 µM) |  |  | CC(C)[C@@H](C)[C@@]1(C)CC[C@]2(C)[C@H]3CC[C@@H]4[C@@]5(COC[C@@]4(C)[C@@H](OCC(C)(C)N)[C@H](n4ncnc4-c4ccncc4)C5)C3=CC[C@@]2(C)[C@@H]1C(=O)O | -1.1 | -4.2 | < 0.03 |  |  |
| 0.001 | 0.5 | 0.06 (≈ 0.0822 µM) | 29 | 0.83 | CN[C@@](C)(CO[C@H]1[C@H](n2ncnc2-c2ccncc2)C[C@@]23COC[C@]1(C)[C@@H]2CC[C@H]1C3=CC[C@@]2(C)[C@H](C(=O)O)[C@@](C)([C@H](C)C(C)C)CC[C@]12C)C(C)C | -3.1 |  | < 0.03 | -0.9 | -3.7 |
| 0.004 | 1 | 0.06 (≈ 0.0791 µM) | 25 | 0.35 | CC(C)[C@@H](C)[C@@]1(C)CC[C@]2(C)[C@H]3CC[C@@H]4[C@@]5(COC[C@@]4(C)[C@@H](OC[C@@]4(N)CCOCC4(C)C)[C@H](n4ncnc4-c4ccncc4)C5)C3=CC[C@@]2(C)[C@@H]1C(=O)O | -2.2 |  | 0.004 | -0.9 | -3.2 |
| 0.006 | 1 | 0.06 (≈ 0.0837 µM) | 26 | 0.33 | CC(C)[C@@H](C)[C@@]1(C)CC[C@]2(C)[C@H]3CC[C@@H]4[C@@]5(COC[C@@]4(C)[C@@H](OC[C@](C)(N)C(C)C)[C@H](n4ncnc4-c4cncnc4)C5)C3=CC[C@@]2(C)[C@@H]1C(=O)O | -3 |  | < 0.03 | -2.1 | -3 |
| 0.001 | 1 | 0.015 (≈ 0.0204 µM) | 26 | 0.34 | CC(C)[C@@H](C)[C@@]1(C)CC[C@]2(C)[C@H]3CC[C@@H]4[C@@]5(COC[C@@]4(C)[C@@H](OC[C@](C)(N)C(C)C)[C@H](n4ncnc4-c4ccncc4F)C5)C3=CC[C@@]2(C)[C@@H]1C(=O)O | -2.5 |  | 0.008 | -2.6 | -4.2 |
| 0.002 | 0.5 | < 0.03 | 36 | 0.65 | CC(C)[C@@H](C)[C@@]1(C)CC[C@]2(C)[C@H]3CC[C@@H]4[C@@]5(COC[C@@]4(C)[C@@H](OC[C@](C)(N)C4(C)CC4)[C@H](n4ncnc4-c4ccncc4)C5)C3=CC[C@@]2(C)[C@@H]1C(=O)O | -2.6 |  | < 0.03 | -1.5 | -4.3 |
| 0.002 | 1 | 0.125 (≈ 0.174 µM) | 29 | 0.23 | CC(C)[C@@H](C)[C@@]1(C)CC[C@]2(C)[C@H]3CC[C@@H]4[C@@]5(COC[C@@]4(C)[C@@H](OC[C@](C)(N)C(C)C)[C@H](n4ncnc4-c4ccnnc4)C5)C3=CC[C@@]2(C)[C@@H]1C(=O)O | -1.2 |  | < 0.03 | -1.2 | -2.6 |
| 0.004 | 1 | 0.06 (≈ 0.0838 µM) | 11 | 0.17 | CC(C)[C@@H](C)[C@@]1(C)CC[C@]2(C)[C@H]3CC[C@@H]4[C@@]5(COC[C@@]4(C)[C@@H](OC[C@](C)(N)C(C)C)[C@H](n4ncnc4-c4cccnc4)C5)C3=CC[C@@]2(C)[C@@H]1C(=O)O | -2.9 |  | < 0.03 | -1.4 | -3.1 |
| 0.005 | 1 | 0.25 (≈ 0.342 µM) | 21 | 0.59 | CN[C@@](C)(CO[C@H]1[C@H](n2ncnc2-c2cccnc2)C[C@@]23COC[C@]1(C)[C@@H]2CC[C@H]1C3=CC[C@@]2(C)[C@H](C(=O)O)[C@@](C)([C@H](C)C(C)C)CC[C@]12C)C(C)C | -2.4 |  | < 0.03 | -1.1 | -3 |
| 0.005 | 4 | < 0.03 | 43 | 2.38 | CC(C)[C@@H](C)[C@@]1(C)CC[C@]2(C)[C@H]3CC[C@@H]4[C@@]5(COC[C@@]4(C)[C@@H](OC[C@](C)(N)C(C)C)[C@H](n4ncnc4-c4ccncn4)C5)C3=CC[C@@]2(C)[C@@H]1C(=O)O |  |  | < 0.03 |  |  |
| 0.003 | 4 | 0.25 (≈ 0.35 µM) | 28 | 0.5 | CC(C)[C@@H](C)[C@@]1(C)CC[C@]2(C)[C@H]3CC[C@@H]4[C@@]5(COC[C@@]4(C)[C@@H](OC[C@](C)(N)C(C)C)[C@H](n4ncnc4-c4ccccc4)C5)C3=CC[C@@]2(C)[C@@H]1C(=O)O | -1.7 |  | < 0.03 | -0.2 | -2.4 |
